Entries after “also recorded” stand apart in the source; their conditions may differ.
Legend:
[1] = test system: Escherichia coli strain ATCC 25922; assay: Broth dilution MIC; format: cell-based; conditions: result in words; for Activity (MIC) in broth dilution against E. coli: absence of RBCs, 5x10^5 CFU/ml, overnight 37°C
[2] = test system: Staphylococcus aureus strain ATCC 25923; assay: Broth dilution MIC; format: cell-based; conditions: absence of RBCs; 5x10^5 CFU/ml, overnight 37°C; result in words
[3] = test system: human RBC; assay: Hemolysis of human RBCs; format: cell-based; conditions: result in words; for Hemolysis, propensity to lyse human RBCs: 1x10^8 human RBC/ml, 100 μM peptide, 37° C, 1 hour; for Selectivity (antimicrobial activity relative to host cell toxicity): represented by hemolysis at 100 μM peptide
[4] = test system: E. coli; assay: Radial diffusion assay in the presence of RBCs and/or serum; format: cell-based, Escherichia coli; conditions: RBCs up to 1x10^9 cells/ml, 30 min 37°C; result in words
Outline: (§1)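 Log-phase (TSB) E. coli ATCC 25922 or S. aureus ATCC 25923, 8 × 10^6 CFU in 20 mL underlay agarose with 3 mm wells. Test peptide at 20 μM was preincubated 30 min at 37 °C with washed human O+ RBCs and/or filtered serum at 2–20% of whole blood (1 × 10^8–1 × 10^9 cells/mL). 10 μL per well, 3 h at 37 °C, overlay, overnight; inhibition zones imaged.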

[5] = test system: Escherichia coli strain ATCC 25922; conditions: result in words; cited from earlier work
[6] = test system: Staphylococcus aureus strain ATCC 25923; conditions: result in words; cited from earlier work
[7] = test system: Pseudomonas aeruginosa; conditions: result in words; cited from earlier work
[8] = test system: S. aureus; assay: Radial diffusion assay in the presence of RBCs; format: cell-based, Staphylococcus aureus; conditions: RBCs up to 1x10^9 cells/ml, 30 min 37°C; result in words
Outline: as §1

[9] = test system: E. coli; assay: Number of bound peptides required to kill E. coli; format: cell-based, Escherichia coli; conditions: calculated from sterilization limit and binding curve

In the case of “KWKLFKKIEKVGQN-IRDGIIKAGPAVAVVGQATQIAK [cecropin A]”, the “Activity (MIC) in broth dilution against E. coli” value [1] is reported as “highly active”, the “Activity (MIC) in broth dilution against S. aureus” value [2] is reported as “not against S. aureus” and the “Hemolysis, propensity to lyse human RBCs” value [3] is reported as “near zero propensity to lyse dilute human RBCs”. The “Selectivity (antimicrobial activity relative to host cell toxicity)” value [3] was “highly selective; also recorded: most selective in our set”.
With GIGKFLHSAKKFGK-AFVGEIMNS [magainin II] the “Activity (MIC) in broth dilution against E. coli” value [1] was “active only against E. coli”, the “Activity (MIC) in broth dilution against S. aureus” value [2] was “active only against E. coli” and the “Hemolysis, propensity to lyse human RBCs” value [3] was “near zero propensity to lyse dilute human RBCs”. The “Selectivity (antimicrobial activity relative to host cell toxicity)” value [3] was “highly selective”.
In the case of [H]/N=C(/N)N[C@H]1[C@H](O)[C@@H](O)[C@H](O[C@@H]2O[C@@H](C)[C@](O)(C=O)[C@H]2O[C@@H]2O[C@@H](CO)[C@H](O)[C@@H](O)[C@@H]2NC)[C@@H](N/C(N)=N\[H])[C@@H]1O [streptomycin], the “Effect of preincubation with RBCs on radial diffusion activity” value [4] is reported as “not affected significantly”.
In the case of RRGWALRLVLAY-NH2 [ARVA-L], the “Host cell effect on MIC without preincubation with host cells” value ([1]; compared with preincubation, organism not stated) is reported as “much smaller” and the “Selectivity (antimicrobial activity relative to host cell toxicity)” value [3] is reported as “fair selectivity”.
With ILPWKWPWWPWRR-NH2 [indolicidin] the “Selectivity (antimicrobial activity relative to host cell toxicity)” value [3] was “poor selectivity; also recorded: very poor selectivity”.
With melittin the “Hemolysis, propensity to lyse human RBCs” value [3] was “highly hemolytic”, the “Selectivity (antimicrobial activity relative to host cell toxicity)” value [3] was “completely non-selective; also recorded: least selective peptide by far” and the “Selectivity (antimicrobial activity relative to host cell toxicity)” value ([3]; listed as Melittin) was “entirely non-selective”.
In the case of “LLGDFFRKSKEKIGKEFKRIVQRIKDFLRNLVPRTES [LL-37]”, the “Activity in sterilization assay against E. coli (known)” value [5] is given as “poor against E. coli” and the “Activity in sterilization assay against S. aureus (known)” value [6] is given as “undetectable against S. aureus”.
For RRWVRRVRRWVRRVVR-VVRRWVRR [WLBU2], the “Activity in whole blood against Pseudomonas aeruginosa” value [7] is given as “retained activity in whole blood”.
In the case of GIGKFLKKAKK-FGKAFVKILKK-NH2 [MSI-78], the “Selectivity (antimicrobial activity relative to host cell toxicity)” value [3] is reported as “moderately high selectivity”.
For CN[C@H](CC(C)C)C(=O)N[C@H]1C(=O)N[C@@H](CC(N)=O)C(=O)N[C@H]2C(=O)N[C@H]3C(=O)N[C@H](C(=O)N[C@H](C(=O)O)c4cc(O)cc(O)c4-c4cc3ccc4O)[C@H](O)c3ccc(c(Cl)c3)Oc3cc2cc(c3O[C@@H]2O[C@H](CO)[C@@H](O)[C@H](O)[C@H]2O[C@H]2C[C@](C)(N)[C@H](O)[C@H](C)O2)Oc2ccc(cc2Cl)[C@H]1O [vancomycin], the “Effect of preincubation with RBCs on radial diffusion activity” value [8] was “not affected significantly”.
In the case of RRGWALRLVLAY-NH2 [ARVA], the “Bound peptides per bacterial cell required for sterilization (no surviving CFUs)” value [9] is reported as > 1x10^8 peptides per bacterial cell.

Reference: article PMC5521815 (ACS chemical biology, 2016)
